Values joined by “and” are separate entries in the source; they are usually repeats but may differ in a detail not shown here. Equal values may be shown once.
Tested on: U2OS
Test: Multiplex assay against U2OS
Assay type: toxicity, cell-based
Details: human, number of replicates 2
Summary of the method: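 With compound added, live cells were imaged on a CQ1 microscope at 37°C and 5% CO2; staining with Hoechst33342, BioTracker Green Microtubule Cytoskeleton Dye, MitoTracker Red and Annexin V Alexa Fluor 680 had been done at seeding. The CellPathfinder machine-learning gating scheme split cells into Hoechst high-intensity objects or normal cells, normal cells into healthy, pyknosed or fragmented nuclei, and pyknosed cells into mitotic or apoptotic. The tubulin, mitochondrial-mass and membrane-permeability phenotypes are per cents of healthy-nucleus cells.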

[1] = 12 h, 1 µM, compound concentration 1 uM
[2] = 12 h, 10 µM, compound concentration 10 uM
[3] = 24 h, 1 µM, compound concentration 1 uM
[4] = 24 h, 10 µM, compound concentration 10 uM
[5] = 48 h, 1 µM, compound concentration 1 uM
[6] = 48 h, 10 µM, compound concentration 10 uM

Cc1cc(NC(=O)c2cccc(NC(=O)/C=C/CN(C)C)c2)ccc1Nc1nccc(-c2cccnc2)n1
Population Apoptotic (%) [1]: 100% and 77%
Population Healthy Nuclei (%) [1]: 55% and 82%
Population Hoechst High Intensity Objects (%) [1]: 0%
Population Membrane Permeable-Phenotype (%) [1]: 0%
Population Mitochondria Different-Phenotype (%) [1]: 4% and 0%
Population Mitotic Cells (%) [1]: 0% and 22%
Population Normal (%) [1]: 100%
Population Pyknosed Nuclei (%) [1]: 4% and 12%
Population Tubulin-Different-Phenotype (%) [1]: 70% and 87%
Population Apoptotic (%) [2]: 75%
Population Fragmented Nuclei (%) [2]: 9% and 3%
Population Healthy Nuclei (%) [2]: 61% and 65%
Population Hoechst High Intensity Objects (%) [2]: 0%
Population Membrane Permeable-Phenotype (%) [2]: 15% and 21%
Population Mitochondria Different-Phenotype (%) [2]: 23% and 18%
Population Mitotic Cells (%) [2]: 25% and 24%
Population Normal (%) [2]: 100%
Population Pyknosed Nuclei (%) [2]: 28% and 31%
Population Tubulin-Different-Phenotype (%) [2]: 76% and 43%
Population Apoptotic (%) [3]: 33% and 86%
Population Healthy Nuclei (%) [3]: 60% and 83%
Population Hoechst High Intensity Objects (%) [3]: 0%
Population Membrane Permeable-Phenotype (%) [3]: 3% and 1%
Population Mitochondria Different-Phenotype (%) [3]: 3% and 0%
Population Normal (%) [3]: 100%
Population Pyknosed Nuclei (%) [3]: 6% and 9%
Population Tubulin-Different-Phenotype (%) [3]: 66% and 90%
Population Apoptotic (%) [4]: 92% and 85%
Population Fragmented Nuclei (%) [4]: 15% and 10%
Population Healthy Nuclei (%) [4]: 26% and 35%
Population Hoechst High Intensity Objects (%) [4]: 4% and 1%
Population Membrane Permeable-Phenotype (%) [4]: 41% and 23%
Population Mitochondria Different-Phenotype (%) [4]: 41% and 38%
Population Mitotic Cells (%) [4]: 7% and 14%
Population Normal (%) [4]: 95% and 98%
Population Pyknosed Nuclei (%) [4]: 58% and 53%
Population Tubulin-Different-Phenotype (%) [4]: 91% and 61%
Population Apoptotic (%) [5]: 37% and 75%
Population Fragmented Nuclei (%) [5]: 18% and 6%
Population Healthy Nuclei (%) [5]: 69% and 86%
Population Hoechst High Intensity Objects (%) [5]: 0%
Population Membrane Permeable-Phenotype (%) [5]: 4% and 1%
Population Mitochondria Different-Phenotype (%) [5]: 2% and 1%
Population Mitotic Cells (%) [5]: 62% and 24%
Population Normal (%) [5]: 100%
Population Pyknosed Nuclei (%) [5]: 12% and 7%
Population Tubulin-Different-Phenotype (%) [5]: 68% and 91%
Population Apoptotic (%) [6]: 96% and 95%
Population Healthy Nuclei (%) [6]: 11% and 9%
Population Hoechst High Intensity Objects (%) [6]: 10% and 2%
Population Membrane Permeable-Phenotype (%) [6]: 100% and 92%
Population Mitochondria Different-Phenotype (%) [6]: 100% and 53%
Population Mitotic Cells (%) [6]: 3% and 4%
Population Normal (%) [6]: 89% and 97%
Population Pyknosed Nuclei (%) [6]: 67% and 84%
Population Tubulin-Different-Phenotype (%) [6]: 100% and 84%

CN1CCN(c2ccc(-n3cc(-c4ccncc4OCC4CCNCC4)cn3)cc2)CC1
Population Apoptotic (%) [1]: 100% and 71%
Population Healthy Nuclei (%) [1]: 63% and 82%
Population Hoechst High Intensity Objects (%) [1]: 0%
Population Membrane Permeable-Phenotype (%) [1]: 6% and 1%
Population Mitochondria Different-Phenotype (%) [1]: 3% and 2%
Population Normal (%) [1]: 100%
Population Pyknosed Nuclei (%) [1]: 2% and 10%
Population Tubulin-Different-Phenotype (%) [1]: 75% and 77%
Population Apoptotic (%) [2]: 80%
Population Healthy Nuclei (%) [2]: 48% and 67%
Population Hoechst High Intensity Objects (%) [2]: 1% and 0%
Population Membrane Permeable-Phenotype (%) [2]: 0% and 5%
Population Mitochondria Different-Phenotype (%) [2]: 7% and 16%
Population Mitotic Cells (%) [2]: 20% and 19%
Population Normal (%) [2]: 98% and 99%
Population Pyknosed Nuclei (%) [2]: 17% and 22%
Population Tubulin-Different-Phenotype (%) [2]: 21% and 36%
Population Apoptotic (%) [3]: 100% and 78%
Population Healthy Nuclei (%) [3]: 69% and 84%
Population Hoechst High Intensity Objects (%) [3]: 0%
Population Membrane Permeable-Phenotype (%) [3]: 4% and 1%
Population Mitochondria Different-Phenotype (%) [3]: 2% and 1%
Population Mitotic Cells (%) [3]: 0% and 21%
Population Normal (%) [3]: 100%
Population Pyknosed Nuclei (%) [3]: 3% and 11%
Population Tubulin-Different-Phenotype (%) [3]: 72% and 85%
Population Apoptotic (%) [4]: 76% and 88%
Population Fragmented Nuclei (%) [4]: 34% and 12%
Population Healthy Nuclei (%) [4]: 25% and 32%
Population Hoechst High Intensity Objects (%) [4]: 1% and 0%
Population Membrane Permeable-Phenotype (%) [4]: 6% and 8%
Population Mitochondria Different-Phenotype (%) [4]: 18% and 26%
Population Mitotic Cells (%) [4]: 24% and 11%
Population Normal (%) [4]: 98% and 100%
Population Pyknosed Nuclei (%) [4]: 39% and 55%
Population Tubulin-Different-Phenotype (%) [4]: 31% and 48%
Population Apoptotic (%) [5]: 54% and 86%
Population Healthy Nuclei (%) [5]: 51% and 86%
Population Hoechst High Intensity Objects (%) [5]: 0%
Population Membrane Permeable-Phenotype (%) [5]: 5% and 0%
Population Mitochondria Different-Phenotype (%) [5]: 1%
Population Normal (%) [5]: 100%
Population Pyknosed Nuclei (%) [5]: 10% and 9%
Population Tubulin-Different-Phenotype (%) [5]: 78% and 88%
Population Apoptotic (%) [6]: 90%
Population Healthy Nuclei (%) [6]: 13% and 21%
Population Hoechst High Intensity Objects (%) [6]: 0% and 1%
Population Membrane Permeable-Phenotype (%) [6]: 55% and 60%
Population Mitochondria Different-Phenotype (%) [6]: 55% and 60%
Population Mitotic Cells (%) [6]: 9%
Population Normal (%) [6]: 100% and 98%
Population Pyknosed Nuclei (%) [6]: 44% and 69%
Population Tubulin-Different-Phenotype (%) [6]: 88% and 65%
Total Cell Count [6]: 69 and 181

CC1(C)C(=O)N([C@H]2CCc3c(O)cccc32)c2nc(Nc3cccc(CN4CCCC4)c3)ncc21
Population Apoptotic (%) [1]: 50% and 79%
Population Healthy Nuclei (%) [1]: 25% and 70%
Population Hoechst High Intensity Objects (%) [1]: 0%
Population Membrane Permeable-Phenotype (%) [1]: 0% and 6%
Population Mitochondria Different-Phenotype (%) [1]: 0% and 17%
Population Mitotic Cells (%) [1]: 50% and 20%
Population Normal (%) [1]: 100%
Population Pyknosed Nuclei (%) [1]: 22%
Population Tubulin-Different-Phenotype (%) [1]: 55% and 51%
Population Apoptotic (%) [2]: 90% and 88%
Population Healthy Nuclei (%) [2]: 28% and 42%
Population Hoechst High Intensity Objects (%) [2]: 0% and 2%
Population Membrane Permeable-Phenotype (%) [2]: 62% and 26%
Population Mitochondria Different-Phenotype (%) [2]: 50% and 59%
Population Mitotic Cells (%) [2]: 9% and 11%
Population Normal (%) [2]: 100% and 97%
Population Pyknosed Nuclei (%) [2]: 39% and 49%
Population Tubulin-Different-Phenotype (%) [2]: 62% and 73%
Population Apoptotic (%) [3]: 80% and 81%
Population Healthy Nuclei (%) [3]: 25% and 59%
Population Hoechst High Intensity Objects (%) [3]: 0%
Population Membrane Permeable-Phenotype (%) [3]: 0% and 6%
Population Mitochondria Different-Phenotype (%) [3]: 0% and 16%
Population Mitotic Cells (%) [3]: 20% and 18%
Population Normal (%) [3]: 100%
Population Pyknosed Nuclei (%) [3]: 31% and 29%
Population Tubulin-Different-Phenotype (%) [3]: 62% and 42%
Population Apoptotic (%) [4]: 90% and 92%
Population Healthy Nuclei (%) [4]: 31% and 20%
Population Hoechst High Intensity Objects (%) [4]: 0% and 2%
Population Membrane Permeable-Phenotype (%) [4]: 44% and 36%
Population Mitochondria Different-Phenotype (%) [4]: 66% and 72%
Population Mitotic Cells (%) [4]: 9% and 8%
Population Normal (%) [4]: 100% and 97%
Population Pyknosed Nuclei (%) [4]: 37% and 71%
Population Tubulin-Different-Phenotype (%) [4]: 55% and 83%
Population Apoptotic (%) [5]: 91% and 94%
Population Hoechst High Intensity Objects (%) [5]: 3% and 1%
Population Membrane Permeable-Phenotype (%) [5]: 50% and 21%
Population Mitochondria Different-Phenotype (%) [5]: 0% and 22%
Population Mitotic Cells (%) [5]: 8% and 5%
Population Normal (%) [5]: 96% and 98%
Population Pyknosed Nuclei (%) [5]: 37% and 47%
Population Tubulin-Different-Phenotype (%) [5]: 50% and 51%
Population Apoptotic (%) [6]: 97% and 81%
Population Healthy Nuclei (%) [6]: 12% and 15%
Population Hoechst High Intensity Objects (%) [6]: 1% and 2%
Population Membrane Permeable-Phenotype (%) [6]: 77% and 50%
Population Mitochondria Different-Phenotype (%) [6]: 77% and 50%
Population Normal (%) [6]: 98% and 97%
Population Pyknosed Nuclei (%) [6]: 81% and 28%
Population Tubulin-Different-Phenotype (%) [6]: 81% and 83%

COCCNC1CCC(Nc2cc(-c3csc(NCC4(C#N)CCOCC4)n3)c(Cl)cn2)CC1 (stereo not given)
Population Apoptotic (%) [1]: 45% and 87%
Population Fragmented Nuclei (%) [1]: 17% and 9%
Population Healthy Nuclei (%) [1]: 34% and 40%
Population Hoechst High Intensity Objects (%) [1]: 0%
Population Mitochondria Different-Phenotype (%) [1]: 7%
Population Normal (%) [1]: 100% and 99%
Population Pyknosed Nuclei (%) [1]: 48% and 49%
Population Tubulin-Different-Phenotype (%) [1]: 57% and 58%
Population Apoptotic (%) [2]: 83% and 89%
Population Fragmented Nuclei (%) [2]: 10%
Population Hoechst High Intensity Objects (%) [2]: 2% and 1%
Population Mitochondria Different-Phenotype (%) [2]: 40% and 66%
Population Mitotic Cells (%) [2]: 16% and 10%
Population Normal (%) [2]: 97% and 98%
Population Pyknosed Nuclei (%) [2]: 40% and 78%
Population Tubulin-Different-Phenotype (%) [2]: 50%
Population Apoptotic (%) [3]: 59% and 94%
Population Fragmented Nuclei (%) [3]: 13% and 9%
Population Healthy Nuclei (%) [3]: 25% and 26%
Population Hoechst High Intensity Objects (%) [3]: 0% and 3%
Population Membrane Permeable-Phenotype (%) [3]: 0% and 14%
Population Mitochondria Different-Phenotype (%) [3]: 0% and 11%
Population Normal (%) [3]: 100% and 96%
Population Pyknosed Nuclei (%) [3]: 61% and 63%
Population Tubulin-Different-Phenotype (%) [3]: 55%
Population Apoptotic (%) [4]: 91%
Population Fragmented Nuclei (%) [4]: 9% and 6%
Population Hoechst High Intensity Objects (%) [4]: 2% and 3%
Population Membrane Permeable-Phenotype (%) [4]: 0% and 20%
Population Mitochondria Different-Phenotype (%) [4]: 33% and 58%
Population Mitotic Cells (%) [4]: 8%
Population Normal (%) [4]: 97% and 96%
Population Pyknosed Nuclei (%) [4]: 84% and 60%
Population Tubulin-Different-Phenotype (%) [4]: 66% and 52%
Population Apoptotic (%) [5]: 98% and 78%
Population Fragmented Nuclei (%) [5]: 11% and 16%
Population Healthy Nuclei (%) [5]: 7% and 9%
Population Hoechst High Intensity Objects (%) [5]: 5% and 0%
Population Membrane Permeable-Phenotype (%) [5]: 53% and 66%
Population Mitochondria Different-Phenotype (%) [5]: 38% and 66%
Population Normal (%) [5]: 94% and 100%
Population Pyknosed Nuclei (%) [5]: 81% and 74%
Population Tubulin-Different-Phenotype (%) [5]: 69% and 100%
Population Apoptotic (%) [6]: 100% and 94%
Population Fragmented Nuclei (%) [6]: 9% and 5%
Population Healthy Nuclei (%) [6]: 6% and 16%
Population Hoechst High Intensity Objects (%) [6]: 2% and 3%
Population Membrane Permeable-Phenotype (%) [6]: 66% and 40%
Population Mitochondria Different-Phenotype (%) [6]: 66% and 80%
Population Mitotic Cells (%) [6]: 0% and 5%
Population Normal (%) [6]: 97% and 96%
Population Pyknosed Nuclei (%) [6]: 83% and 78%
Population Tubulin-Different-Phenotype (%) [6]: 66% and 72%
